Published values gathered from unrelated publications.
Each line is one published result; the experiments were not run side by side.
Target: RAC-alpha serine/threonine-protein kinase (AKT1, Homo sapiens, UniProt P31749)

Structure (SMILES)	assay	setting	remaining binding
Cc1cnn2ncc(-c3ccnc(N(C)C)n3)c2c1	binding	1 µM	94%
COc1cnc(Nc2cccc(S(N)(=O)=O)c2)nc1N1CCN(c2ccccc2)CC1	binding, competition with immobilised ligand	1 µM	100%
CC(=O)C1=C(C)N(c2cccc(C(F)(F)F)c2)C(=O)N[C@@H]1c1ccc(C#N)nc1	cell-free assay, competition with immobilised ligand	1 µM	90.4%
c1cncc(-c2cccc(Nc3nccc(NC4CCCCC4)n3)c2)c1	binding, competition with immobilised ligand	10 µM	71%
C[C@@H]1CN(c2ccc3ncc(-c4ccc5[nH]nc(C6CC6)c5c4)n3n2)C[C@H](C)O1	binding, competition with immobilised ligand	0.5 µM	100%
O=C(NCCCC1CCCCC1)c1ccc(CNC(=O)c2cnn(-c3ccccc3)c2C(F)(F)F)cc1	cell-free assay, competition with immobilised ligand	0.1 µM	100%
CN(c1nccc(-c2cnn3ncccc23)n1)C1CC1	binding	1 µM	100%
Cc1nc(N2CC[C@@H](O)C2)ncc1-c1cc(C(F)(F)F)cc2[nH]ncc12	binding, competition with immobilised ligand	1 µM	100%
CCN1CCN(Cc2ccc(C(=O)Nc3ccc(C)c(Oc4ccc5c(c4)CC(=O)N5)c3)cc2C(F)(F)F)CC1	binding, competition with immobilised ligand	1 µM	94%
C=CC(=O)N1CCC(C(=O)NCC(=O)N2CCN(c3nc(-c4cnc(N)nc4C(F)F)nc(N4CCOCC4)n3)CC2)CC1	binding, competition with immobilised ligand	1 µM	94%
FC(F)(F)c1ccc2c(c1)nc(-c1cccnc1)n2C1CC1	cell-free assay, competition with immobilised ligand	1 µM	100%
O=C(c1ccc(Nc2ncc(Cl)c(-c3cc4ccccc4s3)n2)cc1)N1CCC(N2CCCC2)CC1	binding, competition with immobilised ligand	1 µM	100%
F[C@@H]1CCN(c2nccc(-c3cnn4ncccc34)n2)C1	binding	1 µM	100%
CC1=C(C#N)C(c2ccc3c(c2)c(NC(=O)c2ccccc2C)nn3C)C(C#N)=C(C)N1	cell-free assay, competition with immobilised ligand	1 µM	94%
O=C(c1ccc(Nc2ncc(Cl)c(-c3ccc(Cl)s3)n2)cc1)N1CCC(N2CCCC2)CC1	binding, competition with immobilised ligand	1 µM	100%
CNC(=O)[C@@H]1CC[C@@H](n2c(-c3ccc4cnccc4c3)nc3ccc(C(=O)NCc4cccc(C(N)=O)c4)cc32)C1	binding, competition with immobilised ligand	1 µM	100%
COc1ccnn2ncc(-c3ccnc(N(C)C)n3)c12	binding	1 µM	100%
C[C@H](c1ccc(F)cc1)N(Cc1cccc(C(=O)O)c1)C(=O)c1cnc2ccccc2c1	cell-free assay, competition with immobilised ligand	1 µM	100%
c1cnn2ncc(-c3ccnc(N4CCC45COC5)n3)c2c1	binding	1 µM	95%
O=C(c1ccc(Nc2nccc(-c3cc4ccccc4s3)n2)cc1)N1CCC(N2CCCC2)CC1	binding, competition with immobilised ligand	1 µM	100%
N[C@@H]1CCN(c2nccc(-c3cnn4ncccc34)n2)C1	binding	1 µM	100%
Cc1c(C(=O)O)cc(-c2ccc(C3CCNCC3)cc2)c2ccc(-c3ccc(C(F)(F)F)cc3)cc12	binding, competition with immobilised ligand	1 µM	100%
CC(C)(C)c1ccc(-c2nc(CBr)nn2-c2cccc(O)c2)cc1	cell-free assay, competition with immobilised ligand	10 µM	94%
C[C@H]1CCN(c2nccc(-c3cnn4ncccc34)n2)C1	binding	1 µM	92%
O=C(Nc1c[nH]nc1C(=O)NC1CCNCC1)c1cc(F)cc(F)c1	binding, competition with immobilised ligand	1 µM	92%
